Rows were chosen to be rich in hits. Some 9.6% of all compounds tested hit in one or more screens of this group.
L major viab: reduces viability of Leishmania major promastigotes | resazurin fluorescence viability | inhibition, % at 10 µM | 200,000 compounds, 9% hits | AID 1063; in the data active means inhibition above about 50%;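 further: promastigotes grown with compound for 44 hours at 28 °C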
PMI act: phosphomannose isomerase (human) activation; P34949; purified human PMI, coupled resazurin fluorescence, 20 min; active compounds read high; 1 = vehicle control, 0 substrate-free wells; activation factor at 20 µM; 190,000 compounds, 0.005% hits; AID 1214;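 active means activation factor of 2 or more at 20 µM, relative to plate controls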
Target sequence (P34949 whole entry, looked up): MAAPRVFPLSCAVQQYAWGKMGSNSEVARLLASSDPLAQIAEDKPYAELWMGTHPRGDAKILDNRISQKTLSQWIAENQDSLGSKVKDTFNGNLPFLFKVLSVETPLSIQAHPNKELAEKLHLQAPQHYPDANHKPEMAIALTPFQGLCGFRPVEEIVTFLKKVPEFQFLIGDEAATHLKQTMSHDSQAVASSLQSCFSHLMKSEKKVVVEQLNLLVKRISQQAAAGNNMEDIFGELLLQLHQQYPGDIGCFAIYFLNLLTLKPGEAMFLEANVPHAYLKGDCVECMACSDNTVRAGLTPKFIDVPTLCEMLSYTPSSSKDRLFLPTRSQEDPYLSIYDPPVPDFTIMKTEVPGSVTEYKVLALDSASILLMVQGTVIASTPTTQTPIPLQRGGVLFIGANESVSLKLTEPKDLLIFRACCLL
PTEN del growth: suppresses growth of cells with PTEN deletion. HCT116 PTEN-null viability, CellTiter-Glo, 60 h; active compounds read low. AID 827. 140,000 compounds, 1.2% hits. viability, % at 10 µM;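 active means viability at or below a set limit, 4 SD under the median of all tested compounds, cut at about 3.7% in these data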;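 further: PTEN knockout HCT116 line with beta catenin targeted HCT116 as companion control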
PMI act satM6P: PMI (human) activation, high substrate; coupled PMI enzyme assay, resazurin fluorescence, 20 min; active compounds read high; 1 = untreated enzyme, 0 = substrate-free blank; activation factor at 20 µM; 190,000 compounds, 0.34% hits;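 active means activation factor of 2 or more at 20 µM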
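Test system: Human PMI in coupled enzyme assay | Input: 15 ng/mL PMI | Medium: HEPES-buffered pH 7.4 with magnesium and detergent | Compound: One concentration, 20 µM, in 1% DMSO | Incubation: Enzyme reaction with compound 20 min at room temperature | Detection: Diaphorase-driven resazurin-to-resorufin fluorescence, excitation 544, emission 590 nm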
bCat KO growth: beta-catenin-lacking colon tumor cell growth suppression. HCT116 beta-catenin knockout viability, CellTiter-Glo, 60 h; active compounds read low. viability, % at 10 µM. 140,000 compounds, 1.5% hits;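 active means viability at or under a set limit, the compound median less 4 SD, cut at about 6% in these data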;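 further: 0% = Hyamine 1622 control at 20 µM and 100% = untreated cell control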
Starred values were filed as active, the others as inactive; / = not tested or not shown.

SMILES	L major viab	PMI act	PTEN del growth	PMI act satM6P	bCat KO growth
COc1cccc(C2c3c(oc4ccc(Cl)cc4c3=O)C(=O)N2c2cc(C)on2)c1OC (stereo not drawn)	-7	1	20	1	2.8*
Cc1ccc(SCc2cc(=O)[nH]c(Nc3nc(C)c4ccc(C)cc4n3)n2)cc1	35	1.5	70	2*	63
Cc1ccc(S(=O)(=O)N2CCN(S(=O)(=O)c3ccc(C)cc3)C2c2ccccc2)cc1	19	0.9	66	1	72
CCOCCn1c(N(C)Cc2ccccc2)nc2c1c(=O)[nH]c(=O)n2C	-9	0.9	98	0.9	97
O=C(NCCN1CCOCC1)c1cccc(Cl)c1	-2	1.1	89	0.8	88
O=C(O)/C=C1\NC(=O)c2ccccc21	2	0.9	116	0.9	99
Cn1cc(Br)c(C(=O)NNC(=O)c2cccc(Br)c2)n1	-8	1	94	1	87
COc1ccccc1N/C(=N/S(=O)(=O)c1ccc(C)cc1)c1ccc(Cl)cc1	100*	0.9	67	0.9	80
NC1=Nc2cccc3cccc1c23	52*	0.9	/	0.4	/
CCN(CC)CCNC(=O)CSc1c2c(nc3cc(Cl)ccc13)CCCC2	101*	0.7	/	0.4	/
CNc1nc(OC)nc(N(C#N)CN2C(=O)c3ccccc3S2(=O)=O)n1	-3	1.1	/	1	/
Cc1ccccc1-c1ncc(CN2CCC(CO)(CCCc3ccccc3)CC2)cn1	2	0.9	/	1	/
CCOCCCNC(=O)CC1Oc2ccc(C)cc2NC1=O (stereo not drawn)	-7	0.9	96	1	89
c1ccc2c(CSc3ncnc4nc[nH]c34)cccc2c1	-4	0.8	/	0.9	/
CC1=CC(=O)c2ccccc2C1=O	-1	1.6	41	1.1	44
COc1ccc2nc(NC(=O)c3cc(S(=O)(=O)N4CCOCC4)ccc3C)sc2c1	56*	0.8	86	1	74
COc1ccc(Cl)cc1NC(=S)N1CCN(C(=O)C2CCCO2)CC1 (stereo not drawn)	-6	1.1	/	1	/
Cc1ccc(CNC(=O)CCNC(=O)c2ccco2)cc1	-5	1.1	102	1.1	98
O=C(NCc1ccccn1)C1CCCCC1	5	1.2	/	1.1	/
CC(C)(C)[C@H]1C=C(C(=O)N2CCN(Cc3ccc4c(c3)OCO4)CC2)O[C@@H](OCc2ccc(CO)cc2)C1	24	0.9	/	1	/
COc1cc(CNCc2cccnc2)ccc1OCc1ccccc1	96*	1.2	/	1	/
CCOC(=O)c1ccc(Nc2nc(-c3cccnc3)nc3ccccc23)cc1	21	1	64	0.7	71
CC(C)NCC(O)COC1CCC(C(C)(C)C)CC1 (stereo not drawn)	90*	1	/	1	/
O=C(Nc1cccnc1)NC1CCCCC1	-1	1.1	/	1.2	/
Cc1ccc(C2SCCN2C(=O)c2ccc([N+](=O)[O-])cc2)cc1 (stereo not drawn)	50*	0.9	84	0.9	90
SMILES	L major viab	PMI act	PTEN del growth	PMI act satM6P	bCat KO growth
Cc1nn(Cc2ccccc2)c(C)c1NC(=O)c1ccc([N+](=O)[O-])cc1[N+](=O)[O-]	63*	1	84	1	81
c1ccc2c(c1)NC1(CCCCCC1)n1c-2nc2ccccc21	28	0.9	81	0.9	90
O=C(CN1CCOc2ccccc21)NC1CCN(Cc2ccccc2)CC1	78*	0.9	90	0.9	82
Cc1ccc(/C=C2\CCC3=C2OC(N)=C(C#N)C3c2ccc(C)cc2)cc1 (stereo not drawn)	100*	1	79	0.7	82
Cc1c(C(=O)Nc2nccs2)sc2nc(-c3cccs3)cc(C(F)(F)F)c12	34	1	2.2*	1	1.8*
O=C(CSc1nc2[nH]ncc2c(=O)n1-c1ccccc1)NCCc1ccccc1	-3	1.1	/	1	/
COc1ccccc1C(=O)NNC(=S)NC(=O)c1sc2ccccc2c1Cl	54*	1.1	21	1.2	28
COC(=O)C(NNc1ccccc1C)(NC(=O)c1ccc(F)cc1)C(F)(F)F (stereo not drawn)	1	1.6	84	2.2*	79
CCOC(=O)N1CCN(Cc2cn[nH]c2-c2cc3ccccc3o2)CC1	-5	1	/	0.9	/
COc1ccc(/C=C2\SC(N3CCc4ccccc4C3)=NC2=O)cc1	0	1	71	1	76
O=Cc1cn(CC(=O)N2CCc3ccccc32)c2ccccc12	-6	1.1	/	1	/
COc1ccc(S(=O)(=O)N(CC(=O)O)c2ccc(C)cc2)cc1	-6	1	89	1	84
CCN(CC)CCn1c(=N)n(CCOc2ccccc2)c2ccccc21	93*	0.9	22	0.9	19
COc1ccccc1OCC(=O)OC/C(O)=C(\C#N)c1nc2ccccc2[nH]1	9	0.9	2.2*	0.8	5.5*
OC(CN1CCN(c2ccccn2)CC1)Cn1c2ccccc2c2ccccc21 (stereo not drawn)	100*	0.7	50	0.7	51
CC1Cc2ccccc2N1CC(=O)NC(=O)NC1CCCCC1 (stereo not drawn)	92*	0.9	/	0.8	/
Cc1nc(N2CCN(Cc3ccccc3)CC2)[nH]c(=O)c1C	-2	1	/	1	/
CC1(C)CC2(CC(c3ccccc3F)c3ccc(O)c(O)c3O2)NC(=S)N1 (stereo not drawn)	-3	0.3	/	0.5	/
CCOC(=O)C(CC)n1cnc2c(oc3ccccc32)c1=O (stereo not drawn)	-6	1	98	0.9	99
COc1ccc2cc3cc(C(=O)NCCCN4CCc5ccccc5C4)sc3nc2c1	96*	1	56	1	54
Cc1occc1-c1nnc(SCC(=O)N2CCCc3ccccc32)n1Cc1ccco1	74*	1	85	1	82
OC(COC(c1ccccc1)c1ccccc1)CN1CCc2ccccc2C1 (stereo not drawn)	9	1	68	1.1	66
Cc1cccc(/C=C/c2nc3ccccc3c(=O)[nH]2)c1	3	1	/	1.1	/
Cn1c(-c2ccc(F)cc2)cnc1NCc1cc2c(cc1[N+](=O)[O-])OCO2	99*	0.9	82	0.8	85
O=C(Nc1ccccc1NC(=O)c1c(F)c(F)c(F)c(F)c1F)c1c(F)c(F)c(F)c(F)c1F	5	1	2.6*	1	2.4*
Fc1ccc(/C=N/Nc2nc3ccccc3[nH]2)cc1F	90*	1.1	/	1.1	/
Cc1ccc(C(=O)NCCN2C3=NC[C@H](C(C)C)N3C[C@H]2Cc2ccc(O)cc2)cc1Br	5	0.7	/	1	/
Cc1nn(C)c(C(=O)N/N=C/c2ccc(C(F)(F)F)cc2)c1[N+](=O)[O-]	23	1	96	1	93
O=C(NCc1cccs1)c1cc(C2CC2)on1	-9	1	94	0.9	87
